# ChEMBL document CHEMBL2021854, “2-Aminopyrimidine based 4-aminoquinoline anti-plasmodial agents. Synthesis, biological activity, structure-activity relationship and mode of action studies” (Eur J Med Chem, 2012)
# Assays:
# Coxsackievirus B4 [1] = test: Antiviral activity against Coxsackie virus B4 infected in african green monkey Vero cells assessed as inhibition of virus-induced cytopathogenicity after 4 days; format: functional, organism-based; details: Enterovirus B, 96 h
# Method in brief: (§1)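 Confluent HEL, Vero or HeLa monolayers were inoculated with 100 CCID50 of virus in the presence of varying concentrations of compound. Cytopathicity was scored when it reached completion in untreated, virus-infected control cultures.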
# Influenza B virus [2] = test: Antiviral activity against Influenza B virus infected in MDCK cells assessed as reduction visual scoring of virus-induced cytopathogenicity after 4 days; format: functional, organism-based; details: 96 h
# Method in brief: (§2)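 MDCK monolayers infected with 100 CCID50 of influenza A (H1N1 or H3N2) or influenza B, with varying compound concentrations. Cytopathicity read when untreated infected controls reached complete CPE.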
# [3] = Cytotoxicity against MDCK cells assessed as minimum compound concentration required to causes microscopically detectable alteration of normal cell morphology; format: cell-based, Canis lupus familiaris; details: dog
# Method in brief: (§3)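 Confluent, non-proliferating cell cultures were exposed to the compounds. The endpoint was the minimum concentration producing a microscopically detectable alteration of normal cell morphology.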
# [4] = Cytotoxicity against human HeLa cells assessed as minimum compound concentration required to causes microscopically detectable alteration of normal cell morphology; format: cell-based; method in brief: as §3
# [5] = Cytotoxicity against human HEL cells assessed as minimum compound concentration required to causes microscopically detectable alteration of normal cell morphology; format: cell-based; method in brief: as §3
# Influenza A virus [6] = test: Antiviral activity against Influenza A virus H3N2 infected in MDCK cells assessed as reduction visual scoring of virus-induced cytopathogenicity after 4 days; format: functional, organism-based; details: 96 h; method in brief: as §2
# [7] = tested on: Mammalian orthoreovirus 1; test: Antiviral activity against Reovirus-1 infected in african green monkey Vero cells assessed as inhibition of virus-induced cytopathogenicity after 4 days; format: functional, organism-based; details: Mammalian orthoreovirus 1, Vero, 96 h; method in brief: as §1
# Human betaherpesvirus 5 [8] = test: Antiviral activity against Human cytomegalovirus Davis infected in HEL cells assessed as inhibition of virus plaque formation after 4 days; format: functional, organism-based; details: Human betaherpesvirus 5, Davis, 96 h
# [9] = tested on: Feline infectious peritonitis virus; test: Antiviral activity against FIPV infected in cat CRFK cells assessed as inhibition of virus-induced cytopathic effect after 4 days by colorimetric formazan-based MTS assay; format: functional, cell-based; details: Alphacoronavirus 1, CRFK, 96 h
# Plasmodium falciparum [10] = test: Antiplasmodial activity chloroquine-resistant Plasmodium falciparum K1 infected in human A+ erythrocytes assessed as inhibition of [3H]-hypoxanthine incorporation after 24 hrs by scintillation counting; format: functional, organism-based
# [11] = tested on: Human immunodeficiency virus 1; test: Antiviral activity against HIV1 infected in human CEM cells assessed as inhibition of virus-induced cytopathic effect after 4 days; format: functional, organism-based; details: Human immunodeficiency virus 1, CCRF-CEM, 96 h
# Method in brief: (§4)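 CEM T-lymphocytes (~3 × 10^5 cells/ml) were infected with HIV-1 IIIB or HIV-2 ROD at ~100 CCID50, then immediately plated with a range of compound concentrations. Giant cell formation was scored microscopically after 4 days at 37 °C. Cytostatic activity was tested in parallel in uninfected CEM cells.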
# Punta Toro virus = test: Antiviral activity against Punta Toro virus infected in african green monkey Vero cells assessed as inhibition of virus-induced cytopathogenicity after 4 days; format: functional, organism-based; details: 96 h; method in brief: as §1
# [12] = Cytotoxicity against cat CRFK cells assessed as cell viability by colorimetric formazan-based MTS assay; design: species or system Felis catus; details: crfk
# Human alphaherpesvirus 2 = test: Antiviral activity against HSV2 G infected in HEL cells assessed as inhibition of virus-induced cytopathogenicity after 4 days; format: functional, organism-based; details: Human alphaherpesvirus 2, strain G, 96 h; method in brief: as §1
# Human betaherpesvirus 5 [13] = test: Antiviral activity against Cytomegalovirus AD-169 infected in HEL cells assessed as inhibition of virus plaque formation after 4 days; format: functional, organism-based; details: Human betaherpesvirus 5, AD169, HEL, 96 h
# Felid alphaherpesvirus 1 = test: Antiviral activity against Feline herpesvirus infected in cat CRFK cells assessed as inhibition of virus-induced cytopathic effect after 4 days by colorimetric formazan-based MTS assay; format: functional, organism-based; details: Felid alphaherpesvirus 1, CRFK, 96 h
# Influenza B virus [14] = test: Antiviral activity against Influenza B virus infected in MDCK cells assessed as inhibition of virus-induced cytopathogenicity after 4 days by colorimetric formazan-based MTS assay; format: functional, organism-based; details: 96 h
# Human alphaherpesvirus 1 [15] = test: Antiviral activity against thymidine kinase-deficient acyclovir-resistant HSV1 KOS infected in HEL cells assessed as inhibition of virus-induced cytopathogenicity after 4 days; format: functional, organism-based; details: Human alphaherpesvirus 1, KOS, 96 h
# Method in brief: (§5)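 Confluent HEL or HeLa monolayers infected with 100 CCID50 of virus in the presence of varying compound concentrations.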
# Influenza A virus [16] = test: Antiviral activity against Influenza A virus H1N1 infected in MDCK cells assessed as inhibition of virus-induced cytopathogenicity after 4 days by colorimetric formazan-based MTS assay; format: functional, organism-based; details: 96 h
# Plasmodium falciparum [17] = test: Antiplasmodial activity chloroquine-sensitive Plasmodium falciparum 3D7 infected in human A+ erythrocytes assessed as inhibition of [3H]-hypoxanthine incorporation after 24 hrs by scintillation counting; format: functional, organism-based
# [18] = Selectivity index, ratio of CC50 for MDCK cells to IC50 for chloroquine-resistant Plasmodium falciparum K1; format: functional
# Method in brief: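 Selectivity index computed as MTS-based CC50 on MDCK cells divided by IC50 against P. falciparum K1.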
# Influenza A virus [19] = test: Antiviral activity against Influenza A virus H1N1 infected in MDCK cells assessed as reduction visual scoring of virus-induced cytopathogenicity after 4 days; format: functional, organism-based; details: 96 h; method in brief: as §2
# Influenza A virus [20] = test: Antiviral activity against Influenza A virus H3N2 infected in MDCK cells assessed as inhibition of virus-induced cytopathogenicity after 4 days by colorimetric formazan-based MTS assay; format: functional, organism-based; details: 96 h
# Human respirovirus 3 = test: Antiviral activity against Parainfluenza-3 virus infected in african green monkey Vero cells assessed as inhibition of virus-induced cytopathogenicity after 4 days; format: functional, organism-based; details: Human respirovirus 3, Vero, 96 h; method in brief: as §1
# MDCK = test: Cytotoxicity against MDCK cells assessed as cell viability by colorimetric formazan-based MTS assay; design: species or system Canis lupus familiaris; details: dog, mdck
# Method in brief: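 Cytotoxicity on MDCK cells; 50% cytotoxic concentration from cell viability measured by colorimetric formazan-based MTS assay.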
# Human alphaherpesvirus 3 [21] = test: Antiviral activity against thymidine kinase-deficient […] infected in HEL cells assessed as reduction of virus plaque formation after 4 days; format: functional, organism-based; details: Human alphaherpesvirus 3, 07-1, HEL, 96 h
# Sindbis virus = test: Antiviral activity against Sindbis virus infected in african green monkey Vero cells assessed as inhibition of virus-induced cytopathogenicity after 4 days; format: functional, organism-based; details: 96 h; method in brief: as §1
# [22] = tested on: Human immunodeficiency virus 2; test: Antiviral activity against HIV2 infected in human CEM cells assessed as inhibition of virus-induced cytopathic effect after 4 days; format: functional, organism-based; details: Human immunodeficiency virus 2, CCRF-CEM, 96 h; method in brief: as §4
# [23] = Cytotoxicity against african green monkey Vero cells assessed as minimum compound concentration required to causes microscopically detectable alteration of normal cell morphology; format: cell-based; details: chlorocebus sabaeus; method in brief: as §3
# Coxsackievirus B4 [24] = test: Antiviral activity against Coxsackie virus B4 infected in human HeLa cells assessed as inhibition of virus-induced cytopathogenicity after 4 days; format: functional, organism-based; details: Enterovirus B, 96 h; method in brief: as §1
# [25] = tested on: Respiratory syncytial virus; test: Antiviral activity against Respiratory syncytial virus infected in human HeLa cells assessed as inhibition of virus-induced cytopathogenicity after 4 days; format: functional, organism-based; details: 96 h; method in brief: as §1
# Human alphaherpesvirus 1 [26] = test: Antiviral activity against HSV1 KOS infected in HEL cells assessed as inhibition of virus-induced cytopathogenicity after 4 days; format: functional, organism-based; details: Human alphaherpesvirus 1, KOS, 96 h; method in brief: as §5
# HeLa = test: Cytotoxicity against human HeLa cells assessed as cell viability by colorimetric formazan-based MTS assay
# Plasmodium falciparum [27] = test: Resistant factor, ratio of IC50 for chloroquine-resistant Plasmodium falciparum K1 to IC50 for chloroquine-sensitive Plasmodium falciparum 3D7; format: functional
# Method in brief: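 Resistance factor computed as IC50 against K1 divided by IC50 against 3D7, both from the [3H]hypoxanthine incorporation assay.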
# [28] = tested on: Vesicular stomatitis virus; test: Antiviral activity against Vesicular stomatitis virus infected in HeLa cells assessed as inhibition of virus-induced cytopathogenicity after 4 days; format: functional, organism-based; details: 96 h; method in brief: as §5
# [29] = tested on: Vesicular stomatitis virus; test: Antiviral activity against Vesicular stomatitis virus infected in HEL cells assessed as inhibition of virus-induced cytopathogenicity after 4 days; format: functional, organism-based; details: 96 h; method in brief: as §5
# Human alphaherpesvirus 3 [30] = test: Antiviral activity against […] expressing thymidine kinase infected in HEL cells assessed as reduction of virus plaque formation after 4 days; format: functional, cell-based; details: Human alphaherpesvirus 3, strain Oka vaccine, 96 h
# [31] = Inhibition of beta-hematin formation assessed as Ferriprotoporphyrin IX biomineralisation at 1 mg/ml after 24 hrs; format: functional
# Method in brief: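 Hemin chloride (0.5 mg/ml in DMSO) mixed with 0.5 M sodium acetate buffer pH 4.4 and drug or solvent control, incubated 37 °C for 24 h. Pellet washed with DMSO to remove unreacted hemin, dissolved in 0.1 N NaOH, absorbance read at 405 nm; percent inhibition relative to control. Highest concentration tested 1 mg/ml.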
smiles,measurement,setting,value
CCOC(=O)c1c(C)nc(NCCCCNc2ccnc3cc(Cl)ccc23)nc1C,EC50,Coxsackievirus B4 [1],> 20 µM
same,EC50,Influenza B virus [2],> 0.8 µM
same,MCC,[3],4 µM
same,MCC,[4],≥ 20 µM
same,MCC,[5],> 20 µM
same,EC50,Influenza A virus [6],> 0.8 µM
same,EC50,[7],> 20 µM
same,EC50,Human betaherpesvirus 5 [8],5.23 µM
same,EC50,[9],> 4 µM
same,IC50,Plasmodium falciparum [10],1.66 µM
same,EC50,[11],> 2 µM
same,EC50,Punta Toro virus,> 20 µM
same,CC50,[12],14.5 µM
same,EC50,Human alphaherpesvirus 2,> 20 µM
same,EC50,Human betaherpesvirus 5 [13],> 4 µM
same,EC50,Felid alphaherpesvirus 1,> 4 µM
same,EC50,Influenza B virus [14],> 0.8 µM
same,EC50,Human alphaherpesvirus 1 [15],> 100 µM
same,EC50,Influenza A virus [16],> 0.8 µM
same,IC50,Plasmodium falciparum [17],0.0421 µM
same,Ratio CC50/IC50,[18],0.48
same,EC50,Influenza A virus [19],> 0.8 µM
same,EC50,Influenza A virus [20],> 0.8 µM
same,EC50,Human respirovirus 3,> 20 µM
same,CC50,MDCK,0.8 µM
same,EC50,Human alphaherpesvirus 3 [21],> 20 µM
same,EC50,Sindbis virus,> 20 µM
same,EC50,[22],> 2 µM
same,MCC,[23],100 µM
same,EC50,Coxsackievirus B4 [24],> 20 µM
same,EC50,[25],> 20 µM
same,EC50,Human alphaherpesvirus 1 [26],> 100 µM
same,CC50,HeLa,6.07 µM
same,Ratio IC50,Plasmodium falciparum [27],39.422
same,EC50,[28],> 20 µM
same,EC50,[29],> 100 µM
same,EC50,Human alphaherpesvirus 3 [30],9.26 µM
same,inhibition,[31],100%
